{
  "source": "ChEMBL document CHEMBL4373640",
  "about": "“Synthesis and antitumor activity of aza-brazilan derivatives containing imidazolium salt pharmacophores” (Medchemcomm, 2019)",
  "key": {"[1]": {"experiment": "Cytotoxicity against human SMMC-7221 cells assessed as reduction in cell viability after 48 hrs by MTS assay", "type": "functional, cell-based", "conditions": "SMMC-7221, 48 h", "procedure,_shortened": "(§1)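 Cells (5 × 10^3 per well) were plated 12 h before treatment, then exposed continuously to compound for 48 h. MTS was added, with 1–4 h incubation at 37 °C and OD read at 490 nm. IC50 is the concentration cutting OD by 50% versus untreated cells, taken from dose–response curves. Values are the mean of three independent determinations.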"}, "A549": {"tested_on": "A549", "experiment": "Cytotoxicity against human A549 cells assessed as reduction in cell viability after 48 hrs by MTS assay", "type": "functional, cell-based", "conditions": "A549, 48 h", "procedure,_shortened": "as §1"}, "MCF7": {"tested_on": "MCF7", "experiment": "Cytotoxicity against human MCF7 cells assessed as reduction in cell viability after 48 hrs by MTS assay", "type": "functional, cell-based", "conditions": "MCF7, 48 h", "procedure,_shortened": "as §1"}, "L02": {"tested_on": "L02", "experiment": "Cytotoxicity against human LO2 cells assessed as reduction in cell viability after 48 hrs by MTS assay", "type": "cell-based", "conditions": "L02, 48 h", "procedure,_shortened": "as §1"}, "BEAS-2B": {"tested_on": "BEAS-2B", "experiment": "Cytotoxicity against human BEAS2B cells assessed as reduction in cell viability after 48 hrs by MTS assay", "type": "cell-based", "procedure,_shortened": "as §1"}, "NCM460": {"tested_on": "NCM460", "experiment": "Cytotoxicity against human NCM460 cells assessed as reduction in cell viability after 48 hrs by MTS assay", "type": "cell-based", "conditions": "NCM460, 48 h", "procedure,_shortened": "as §1"}, "[2]": {"experiment": "Cell cycle arrest in human SMMC-7221 cells assessed as accumulation at sub-G1 phase at 1 uM after 24 hrs by propidium iodide/RNase A staining based FACSCalibur flow cytometry analysis (reference value: 4.03 +/- 0.47 %)", "type": "functional"}, "[3]": {"experiment": "Cell cycle arrest in human SMMC-7221 cells assessed as accumulation at G2/M phase at 1 uM after 24 hrs by propidium iodide/RNase A staining based FACSCalibur flow cytometry analysis (reference value: 8.21 +/- 0.38 %)", "type": "functional"}, "[4]": {"experiment": "Cell cycle arrest in human SMMC-7221 cells assessed as accumulation at G0/G1 phase at 2 uM after 24 hrs by propidium iodide/RNase A staining based FACSCalibur flow cytometry analysis (reference value: 72.17 +/- 1.0 %)", "type": "functional"}, "[5]": {"experiment": "Cell cycle arrest in human SMMC-7221 cells assessed as accumulation at S phase at 2 uM after 24 hrs by propidium iodide/RNase A staining based FACSCalibur flow cytometry analysis (reference value: 14.733 +/- 1.29 %)", "type": "functional"}, "[6]": {"experiment": "Cell cycle arrest in human SMMC-7221 cells assessed as accumulation at G2/M phase at 2 uM after 24 hrs by propidium iodide/RNase A staining based FACSCalibur flow cytometry analysis (reference value: 8.21 +/- 0.38 %)", "type": "functional"}, "[7]": {"experiment": "Cell cycle arrest in human SMMC-7221 cells assessed as accumulation at sub-G1 phase at 4 uM after 24 hrs by propidium iodide/RNase A staining based FACSCalibur flow cytometry analysis (reference value: 4.03 +/- 0.47 %)", "type": "functional"}, "[8]": {"experiment": "Cell cycle arrest in human SMMC-7221 cells assessed as accumulation at G0/G1 phase at 4 uM after 24 hrs by propidium iodide/RNase A staining based FACSCalibur flow cytometry analysis (reference value: 72.17 +/- 1.0 %)", "type": "functional"}, "[9]": {"experiment": "Cell cycle arrest in human SMMC-7221 cells assessed as accumulation at S phase at 4 uM after 24 hrs by propidium iodide/RNase A staining based FACSCalibur flow cytometry analysis (reference value: 14.733 +/- 1.29 %)", "type": "functional"}, "[10]": {"experiment": "Cell cycle arrest in human SMMC-7221 cells assessed as accumulation at G2/M phase at 4 uM after 24 hrs by propidium iodide/RNase A staining based FACSCalibur flow cytometry analysis (reference value: 8.21 +/- 0.38 %)", "type": "functional"}, "[11]": {"experiment": "Induction of apoptosis in human SMMC-7221 cells assessed as viable cells at 0.5 uM after 48 hrs by AnnexinV-FITC/propidium iodide staining based FACSCalibur flow cytometry analysis (reference value: 89.8 %)", "type": "functional", "conditions": "SMMC-7221, 48 h, read-out: Activity"}, "[12]": {"experiment": "Induction of apoptosis in human SMMC-7221 cells assessed as late apoptotic cells at 0.5 uM after 48 hrs by AnnexinV-FITC/propidium iodide staining based FACSCalibur flow cytometry analysis (reference value: 7.7 %)", "type": "functional"}, "[13]": {"experiment": "Induction of apoptosis in human SMMC-7221 cells assessed as necrotic cells at 0.5 uM after 48 hrs by AnnexinV-FITC/propidium iodide staining based FACSCalibur flow cytometry analysis (reference value: 2.34 %)", "type": "functional"}, "[14]": {"experiment": "Induction of apoptosis in human SMMC-7221 cells assessed as viable cells at 1 uM after 48 hrs by AnnexinV-FITC/propidium iodide staining based FACSCalibur flow cytometry analysis (reference value: 89.8 %)", "type": "functional", "conditions": "SMMC-7221, 48 h, read-out: Activity"}, "[15]": {"experiment": "Induction of apoptosis in human SMMC-7221 cells assessed as early apoptotic cells at 1 uM after 48 hrs by AnnexinV-FITC/propidium iodide staining based FACSCalibur flow cytometry analysis (reference value: 0.106 %)", "type": "functional"}, "[16]": {"experiment": "Induction of apoptosis in human SMMC-7221 cells assessed as late apoptotic cells at 1 uM after 48 hrs by AnnexinV-FITC/propidium iodide staining based FACSCalibur flow cytometry analysis (reference value: 7.7 %)", "type": "functional"}, "[17]": {"experiment": "Induction of apoptosis in human SMMC-7221 cells assessed as necrotic cells at 1 uM after 48 hrs by AnnexinV-FITC/propidium iodide staining based FACSCalibur flow cytometry analysis (reference value: 2.34 %)", "type": "functional"}, "[18]": {"experiment": "Induction of apoptosis in human SMMC-7221 cells assessed as viable cells at 2 uM after 48 hrs by AnnexinV-FITC/propidium iodide staining based FACSCalibur flow cytometry analysis (reference value: 89.8 %)", "type": "functional", "conditions": "SMMC-7221, 48 h, read-out: Activity"}, "[19]": {"experiment": "Induction of apoptosis in human SMMC-7221 cells assessed as early apoptotic cells at 2 uM after 48 hrs by AnnexinV-FITC/propidium iodide staining based FACSCalibur flow cytometry analysis (reference value: 0.106 %)", "type": "functional"}, "[20]": {"experiment": "Induction of apoptosis in human SMMC-7221 cells assessed as necrotic cells at 2 uM after 48 hrs by AnnexinV-FITC/propidium iodide staining based FACSCalibur flow cytometry analysis (reference value: 2.34 %)", "type": "functional"}, "[21]": {"experiment": "Induction of apoptosis in human SMMC-7221 cells assessed as late apoptotic cells at 4 uM after 48 hrs by AnnexinV-FITC/propidium iodide staining based FACSCalibur flow cytometry analysis (reference value: 7.7 %)", "type": "functional"}, "[22]": {"experiment": "Induction of apoptosis in human SMMC-7221 cells assessed as necrotic cells at 4 uM after 48 hrs by AnnexinV-FITC/propidium iodide staining based FACSCalibur flow cytometry analysis (reference value: 2.34 %)", "type": "functional"}, "[23]": {"experiment": "Induction of apoptosis in human SMMC-7221 cells assessed as viable cells at 8 uM after 48 hrs by AnnexinV-FITC/propidium iodide staining based FACSCalibur flow cytometry analysis (reference value: 89.8 %)", "type": "functional", "conditions": "SMMC-7221, 48 h, read-out: Activity"}, "[24]": {"experiment": "Induction of apoptosis in human SMMC-7221 cells assessed as late apoptotic cells at 8 uM after 48 hrs by AnnexinV-FITC/propidium iodide staining based FACSCalibur flow cytometry analysis (reference value: 7.7 %)", "type": "functional"}, "[25]": {"experiment": "Induction of apoptosis in human SMMC-7221 cells assessed as necrotic cells at 8 uM after 48 hrs by AnnexinV-FITC/propidium iodide staining based FACSCalibur flow cytometry analysis (reference value: 2.34 %)", "type": "functional"}},
  "data": [
    {"smiles": "COc1cccc2c1N(CCCn1c[n+](Cc3ccc(C)cc3)c3cc(C)c(C)cc31)C[C@@H]1Cc3ccc(Br)cc3[C@H]21.[Br-]", "values": [
      {"measurement": "IC50", "setting": "[1]", "result": 520, "unit": "nM"},
      {"measurement": "IC50", "setting": "A549", "result": 1300, "unit": "nM"},
      {"measurement": "IC50", "setting": "MCF7", "result": 680, "unit": "nM"},
      {"measurement": "IC50", "setting": "L02", "result": 2100, "unit": "nM"},
      {"measurement": "IC50", "setting": "BEAS-2B", "result": 2090, "unit": "nM"},
      {"measurement": "IC50", "setting": "NCM460", "result": 1970, "unit": "nM"},
      {"measurement": "Activity", "setting": "[2]", "result": 1.32, "unit": "%"},
      {"measurement": "Activity", "setting": "[3]", "result": 7.64, "unit": "%"},
      {"measurement": "Activity", "setting": "[4]", "result": 80.22, "unit": "%"},
      {"measurement": "Activity", "setting": "[5]", "result": 9.27, "unit": "%"},
      {"measurement": "Activity", "setting": "[6]", "result": 9.16, "unit": "%"},
      {"measurement": "Activity", "setting": "[7]", "result": 18.65, "unit": "%"},
      {"measurement": "Activity", "setting": "[8]", "result": 62.54, "unit": "%"},
      {"measurement": "Activity", "setting": "[9]", "result": 12.76, "unit": "%"},
      {"measurement": "Activity", "setting": "[10]", "result": 5.98, "unit": "%"},
      {"measurement": "viability at 0.5 µM", "setting": "[11]", "result": 84.2, "unit": "%"},
      {"measurement": "Activity", "setting": "[12]", "result": 8.66, "unit": "%"},
      {"measurement": "Activity", "setting": "[13]", "result": 6.79, "unit": "%"},
      {"measurement": "viability at 1 µM", "setting": "[14]", "result": 79.2, "unit": "%"},
      {"measurement": "Activity", "setting": "[15]", "result": 0.529, "unit": "%"},
      {"measurement": "Activity", "setting": "[16]", "result": 14.6, "unit": "%"},
      {"measurement": "Activity", "setting": "[17]", "result": 5.66, "unit": "%"},
      {"measurement": "viability at 2 µM", "setting": "[18]", "result": 77.7, "unit": "%"},
      {"measurement": "Activity", "setting": "[19]", "result": 0.216, "unit": "%"},
      {"measurement": "Activity", "setting": "[20]", "result": 6.13, "unit": "%"},
      {"measurement": "Activity", "setting": "[21]", "result": 76.8, "unit": "%"},
      {"measurement": "Activity", "setting": "[22]", "result": 7.08, "unit": "%"},
      {"measurement": "viability at 8 µM", "setting": "[23]", "result": 5.16, "unit": "%"},
      {"measurement": "Activity", "setting": "[24]", "result": 81.4, "unit": "%"},
      {"measurement": "Activity", "setting": "[25]", "result": 13.3, "unit": "%"}
    ]}
  ]
}
